Here are results for one compound from ChEMBL document CHEMBL1221390, “Withaferin A, a cytotoxic steroid from Vassobia breviflora, induces apoptosis in human head and neck squamous cell carcinoma” (J Nat Prod, 2010).

Activity calls are given as the source filed them. The calls are words filed in the database; no cut-off is given here.

Assay [1] can be described thus: Induction of cell cycle arrest in human MDA1986 cells assessed as accumulation at G2/M phase at 3 uM after 24 hrs by flow cytometry. It is filed as functional. In outline:
(§1)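 Treated 24 h with 3.0 μM or DMSO vehicle. Cells trypsinized; 1×10⁶ washed in 0.9% NaCl and fixed 30 min at room temperature in cold 70% ethanol/0.9% NaCl. Stained with PI (50 μg/mL in PBS) 30 min, then DNase-free RNase (1 mg/mL) 30 min. Phase distribution (sub-G0, G0/G1, S, G2/M) by flow cytometry.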

Assay [2] concerns UM-SCC2. The assay can be described thus: Induction of apoptosis in human UM-SCC2 cells assessed as increase in early apoptotic cells at 5 uM after 24 hrs by FITC-conjugated annexin V and propidium iodide staining-based flow cytometry. The class given is functional, cell-based. The procedure, abridged: (§2)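 Cells given 5.0 μM for 24 h, harvested, and co-stained at 1×10⁶ cells/mL with annexin V-FITC and PI. Annexin binding buffer added before flow cytometry. Annexin V only scored as early apoptosis, annexin V+PI as late apoptosis, PI only as necrosis. Triplicate; t-test.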

The species entered for assay [3] is Homo sapiens. As to the kind of experiment: Induction of apoptosis in human MDA1986 cells assessed as decrease in procaspase-3 level at 1 to 6 uM after 24 hrs by Western blot analysis. The class given is functional, cell-based. In outline:
(§3)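 Cells exposed to increasing concentrations for 24 h, lysed in NP-40/Tris pH 7.5 buffer with protease inhibitors, NaF and orthovanadate. Equal protein run on SDS-PAGE, transferred to nitrocellulose. Probed overnight at 4 °C for uncleaved caspase 3 (pro-form) and uncleaved/cleaved PARP; HRP secondary 1 h at room temperature.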

A short description of assay [4]: Induction of cell cycle arrest in human UM-SCC2 cells assessed as accumulation at G2/M phase at 3 uM after 24 hrs by flow cytometry. It is filed as functional. The procedure, abridged: as §1
Assay [5] addresses RAC-alpha serine/threonine-protein kinase (Homo sapiens) (UniProt P31749). As to the kind of experiment: Inhibition of Akt in human UM-SCC2 cells assessed as decrease in total protein level at 0.1 to 5 uM after 24 hrs by Western blot analysis. The class given is cell-based. The procedure, abridged:
(§4)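 Increasing concentrations for 24 h. NP-40 lysates (with NaF and orthovanadate) cleared at 14,000 × g, equal protein separated by SDS-PAGE and blotted. Probed for phospho-Akt (Ser473), total Akt, phospho-ERK1/2 and total ERK; β-actin loading control. Primary antibody overnight at 4 °C, HRP secondary 1 h.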

In assay [6] the test system is JMAR. The assay can be described thus: Induction of apoptosis in human JMAR cells assessed as increase in non-viable necrotic cells at 5 uM after 24 hrs by FITC-conjugated annexin V and propidium iodide staining-based flow cytometry. It is filed as functional, cell-based. The procedure, abridged:
as §2

For assay [7], the target named is RAC-alpha serine/threonine-protein kinase (Homo sapiens) (UniProt P31749). As to the kind of experiment: Inhibition of Akt phosphorylation in human JMAR cells after 24 hrs by Western blot analysis. It is filed as cell-based. The procedure, abridged:
as §4

Assay [8] shares this target. As to the kind of experiment: Inhibition of Akt in human JMAR cells assessed as decrease in total protein level at 0.1 to 5 uM after 24 hrs by Western blot analysis. The class given is cell-based. In outline: as §4
Assay [9] relates to MDA1986. As to the kind of experiment: Induction of apoptosis in human MDA1986 cells assessed as increase in non-viable necrotic cells at 5 uM after 24 hrs by FITC-conjugated annexin V and propidium iodide staining-based flow cytometry. It is filed as functional, cell-based. In outline: as §2
Assay [10] deals with JMAR. The assay can be described thus: Induction of apoptosis in human JMAR cells assessed as increase in late apoptotic cells at 5 uM after 24 hrs by FITC-conjugated annexin V and propidium iodide staining-based flow cytometry. The class given is functional, cell-based. In outline:
as §2

The nature of assay [11]: Induction of cell cycle arrest in human JHU011 cells assessed as accumulation at G2/M phase at 3 uM after 24 hrs by flow cytometry. The class given is functional. The procedure, abridged: as §1
The test system of assay [12] is JMAR. As to the kind of experiment: Induction of apoptosis in human JMAR cells assessed as induction of PRAP cleavage after 24 hrs by Western blot analysis. The class given is functional, cell-based. The procedure, abridged: as §3
Assay [13] concerns the target T1, Mitogen-activated protein kinase; ERK1/ERK2 (Homo sapiens) (UniProt P27361+P28482). The assay can be described thus: Inhibition of ERK1/2 phosphorylation in human JMAR cells assessed as effect on total protein level at 0.1 to 5 uM after 24 hrs by Western blot analysis. The class given is cell-based. The procedure, abridged:
as §4

Assay [14] has as its system JHU011. As to the kind of experiment: Induction of apoptosis in human JHU011 cells assessed as increase in non-viable necrotic cells at 5 uM after 24 hrs by FITC-conjugated annexin V and propidium iodide staining-based flow cytometry. It is filed as functional, cell-based. In outline:
as §2

The target in assay [15] is RAC-alpha serine/threonine-protein kinase (Homo sapiens) (UniProt P31749). The assay can be described thus: Inhibition of Akt phosphorylation in human UM-SCC2 cells after 24 hrs by Western blot analysis. It is filed as cell-based. In outline: as §4
The subject of assay [16] is UM-SCC2. The assay can be described thus: Induction of apoptosis in human UM-SCC2 cells assessed as decrease in procaspase-3 level at 1 to 6 uM after 24 hrs by Western blot analysis. The class given is functional, cell-based. In outline: as §3
For assay [17], the system named is JMAR. The assay can be described thus: Induction of apoptosis in human JMAR cells assessed as decrease in procaspase-3 level at 1 to 6 uM after 24 hrs by Western blot analysis. It is filed as functional, cell-based. The procedure, abridged: as §3
A short description of assay [18]: Cytotoxicity against human MDA1986 cells after 72 hrs by MTS assay. It is filed as functional, cell-based. The note with it: MDA1986, 72 h. The procedure, abridged:
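Cells seeded at 2×10³ per well, grown 24 h, then given serial concentrations (DMSO stock diluted in medium; vehicle controls <0.1% v/v DMSO) for 72 h. MTS added, 3 h at 37 °C, 5% CO₂, absorbance at 490 nm. Viability as fraction of medium-only control; IC50 from viability–concentration curves; triplicate, means of three independent experiments. Cisplatin positive control.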

Assay [19] deals with JHU011. As to the kind of experiment: Induction of apoptosis in human JHU011 cells assessed as induction of PRAP cleavage after 24 hrs by Western blot analysis. The class given is functional, cell-based. The procedure, abridged: as §3
For assay [20], the target named is RAC-alpha serine/threonine-protein kinase (Homo sapiens) (UniProt P31749). The assay can be described thus: Inhibition of Akt in human MDA1986 cells assessed as decrease in total protein level at 0.1 to 5 uM after 24 hrs by Western blot analysis. The class given is cell-based. In outline: as §4
A short description of assay [21]: Induction of cell cycle arrest in human JMAR cells assessed as accumulation at G2/M phase at 3 uM after 24 hrs by flow cytometry. The class given is functional. In outline:
as §1

The target of assay [22] is T1, Mitogen-activated protein kinase; ERK1/ERK2 (Homo sapiens). As to the kind of experiment: Inhibition of ERK1/2 phosphorylation in human MDA1986 cells assessed as effect on total protein level at 0.1 to 5 uM after 24 hrs by Western blot analysis. The class given is cell-based. In outline:
as §4

The subject of assay [23] is UM-SCC2. The assay can be described thus: Induction of apoptosis in human UM-SCC2 cells assessed as increase in late apoptotic cells at 5 uM after 24 hrs by FITC-conjugated annexin V and propidium iodide staining-based flow cytometry. It is filed as functional, cell-based. In outline:
as §2

In assay [24] the test system is JHU011. As to the kind of experiment: Induction of apoptosis in human JHU011 cells assessed as mild increase in late apoptotic cells at 5 uM after 24 hrs by FITC-conjugated annexin V and propidium iodide staining-based flow cytometry. The class given is functional, cell-based. In outline:
as §2

RAC-alpha serine/threonine-protein kinase (Homo sapiens), sequence (P31749 whole entry): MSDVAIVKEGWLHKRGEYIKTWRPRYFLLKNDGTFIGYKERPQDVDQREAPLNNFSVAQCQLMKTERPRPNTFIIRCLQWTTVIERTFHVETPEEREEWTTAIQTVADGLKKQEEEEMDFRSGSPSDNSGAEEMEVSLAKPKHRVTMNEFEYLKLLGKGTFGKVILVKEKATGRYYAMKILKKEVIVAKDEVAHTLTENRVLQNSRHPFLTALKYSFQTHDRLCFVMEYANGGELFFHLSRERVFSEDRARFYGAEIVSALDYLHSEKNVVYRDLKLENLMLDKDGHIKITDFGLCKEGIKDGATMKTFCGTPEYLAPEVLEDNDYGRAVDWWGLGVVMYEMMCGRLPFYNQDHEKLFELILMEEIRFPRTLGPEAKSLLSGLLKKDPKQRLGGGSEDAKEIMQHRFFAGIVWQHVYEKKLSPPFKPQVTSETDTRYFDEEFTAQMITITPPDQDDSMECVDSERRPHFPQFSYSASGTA
T1 sequence (P27361 whole entry, looked up): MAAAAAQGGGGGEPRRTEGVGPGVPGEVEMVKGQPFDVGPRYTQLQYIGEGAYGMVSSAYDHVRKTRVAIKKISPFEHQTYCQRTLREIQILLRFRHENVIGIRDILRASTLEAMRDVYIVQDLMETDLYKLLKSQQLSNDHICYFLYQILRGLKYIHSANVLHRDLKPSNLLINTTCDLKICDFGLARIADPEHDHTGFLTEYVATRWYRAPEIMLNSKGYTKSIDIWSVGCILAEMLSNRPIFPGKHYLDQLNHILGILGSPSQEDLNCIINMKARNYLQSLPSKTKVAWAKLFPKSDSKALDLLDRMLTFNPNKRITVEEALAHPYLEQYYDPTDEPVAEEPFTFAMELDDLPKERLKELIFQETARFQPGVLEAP
T1 sequence (P28482 whole entry, looked up): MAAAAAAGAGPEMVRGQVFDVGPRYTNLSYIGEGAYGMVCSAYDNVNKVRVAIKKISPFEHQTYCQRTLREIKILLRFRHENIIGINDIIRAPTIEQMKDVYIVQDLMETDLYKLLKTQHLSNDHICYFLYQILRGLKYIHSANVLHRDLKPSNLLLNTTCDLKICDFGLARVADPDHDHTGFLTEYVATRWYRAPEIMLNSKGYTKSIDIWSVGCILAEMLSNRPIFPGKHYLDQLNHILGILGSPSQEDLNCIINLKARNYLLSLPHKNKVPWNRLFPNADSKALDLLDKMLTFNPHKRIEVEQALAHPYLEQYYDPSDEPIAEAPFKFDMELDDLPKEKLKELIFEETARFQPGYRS

With `CC1=C(CO)C(=O)O[C@@H]([C@@H](C)[C@H]2CC[C@H]3[C@@H]4C[C@H]5O[C@]56[C@@H](O)C=CC(=O)[C@]6(C)[C@H]4CC[C@]23C)C1` [WITHAFERIN A], the Activity in assay [1] is 49%; in assay [4], 36%; in [11] it was 34%; in assay [12], “Dose-dependent effect”; in [19], “Dose-dependent effect”; in [21], 42%. The result in [2], in [3], in [6], in assay [10], in [16] and in [17] was Active. In addition, the result in assay [23] and in assay [24] was Active. Besides, the inhibition result in [5], in assay [8] and in assay [20] was “Active” throughout. Besides, the inhibition result in assay [7] and in assay [15] was “Dose-dependent effect” throughout. The outcome in assay [9] and in [14] was inactive. The inhibition entry in assay [13] and in assay [22] was “inactive” in each case. Moreover, half-maximal inhibition in assay [18] (IC50) was put at 800 nM.
